Results from ChEMBL document CHEMBL1139499, “Nucleotides and pronucleotides of 2,2-bis(hydroxymethyl)methylenecyclopropane analogues of purine nucleosides: synthesis and antiviral activity” (J Med Chem, 2005).

test system: not listed separately; experiment: Effective concentration required to inhibit varicella zoster virus replication in HFF cells in plaque reduction assay; assay type: functional, cell-based; settings: Human alphaherpesvirus 3, HFF
Method in brief: (§1)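 VZV assayed in HFF cells by cytopathic effect (CPE) inhibition or by plaque reduction. Single experiments unless specified otherwise.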

SMILES	EC50
COC(=O)C(C)NP(=O)(OCC1(CO)C/C1=C/n1cnc2c(O)nc(N)nc21)Oc1ccccc1 (stereo not drawn)	7.3 µM

test system: HFF; experiment: Cytotoxic concentration against AD169 strain of human cytomegalovirus infected HFF cells of human (by neutral red uptake); assay type: functional; settings: not given

SMILES	CC50
Nc1ncnc2c1ncn2/C=C1/CC1(CO)CO	> 404 µM
COC(=O)C(C)NP(=O)(OCC1(CO)C/C1=C/n1cnc2c(O)nc(N)nc21)Oc1ccccc1 (stereo not drawn)	> 198 µM
Nc1nc(O)c2ncn(/C=C3/CC3(CO)COP(=O)(O)O)c2n1 (stereo not drawn)	> 291 µM

test system: Hepatitis B virus; experiment: Effective concentration required to inhibit hepatitis B virus replication in 2.2.15 cells in DNA hybridization assay; assay type: functional, organism-based; settings: HepG2 2.2.15
Method in brief: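 HBV assayed in 2.2.15 cells by DNA hybridization. CC50 values are those from the EBV/H-1 cytotoxicity determination, run in CEM cells. Single experiments unless specified otherwise.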

SMILES	EC50
Nc1ncnc2c1ncn2/C=C1/CC1(CO)CO	> 10 µM
COC(=O)C(C)NP(=O)(OCC1(CO)C/C1=C/n1cnc2c(O)nc(N)nc21)Oc1ccccc1 (stereo not drawn)	4.1 µM
Nc1nc(O)c2ncn(/C=C3/CC3(CO)COP(=O)(O)O)c2n1 (stereo not drawn)	15 µM

test system: not listed separately; experiment: Effective concentration required to inhibit varicella zoster virus replication in HFF cells in cytopathic reduction assay; assay type: functional, cell-based; settings: Human alphaherpesvirus 3, HFF; method in brief: as §1

SMILES	EC50
COC(=O)C(C)NP(=O)(OCC1(CO)C/C1=C/n1cnc2c(O)nc(N)nc21)Oc1ccccc1 (stereo not drawn)	6.3 µM

test system: Daudi; experiment: Cytotoxic concentration to inhibit replication in daudi cells; assay type: functional; settings: Homo sapiens

SMILES	CC50
Nc1ncnc2c1ncn2/C=C1/CC1(CO)CO	> 202 µM
COC(=O)C(C)NP(=O)(OCC1(CO)C/C1=C/n1cnc2c(O)nc(N)nc21)Oc1ccccc1 (stereo not drawn)	> 198 µM
Nc1nc(O)c2ncn(/C=C3/CC3(CO)COP(=O)(O)O)c2n1 (stereo not drawn)	> 146 µM

test system: Human betaherpesvirus 5; experiment: Effective concentration for antiviral activity against towne strain of human cytomegalovirus in plaque reduction assay; assay type: functional, organism-based; settings: not given
Method in brief: (§2)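 Human CMV (Towne and AD169 strains) grown in HFF cell culture; antiviral effect read by plaque reduction or by cytopathic effect (CPE) inhibition. Cytotoxicity measured in HFF cells. Single experiments unless specified otherwise.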

SMILES	EC50
Nc1ncnc2c1ncn2/C=C1/CC1(CO)CO	2.4 µM
COC(=O)C(C)NP(=O)(OCC1(CO)C/C1=C/n1cnc2c(O)nc(N)nc21)Oc1ccccc1 (stereo not drawn)	3.6 µM
Nc1nc(O)c2ncn(/C=C3/CC3(CO)COP(=O)(O)O)c2n1 (stereo not drawn)	0.25 µM

test system: Human gammaherpesvirus 4; experiment: Effective concentration required to inhibit Epstein-barr virus replication in daudi cells in viral capsid immunofluorescence ELISA; assay type: functional, organism-based; settings: human gammaherpesvirus 4, Daudi

SMILES	EC50
COC(=O)C(C)NP(=O)(OCC1(CO)C/C1=C/n1cnc2c(O)nc(N)nc21)Oc1ccccc1 (stereo not drawn)	> 99 µM
Nc1nc(O)c2ncn(/C=C3/CC3(CO)COP(=O)(O)O)c2n1 (stereo not drawn)	> 146 µM

test system: Human alphaherpesvirus 2; experiment: Effective concentration required to inhibit herpes simplex virus 2 in HFF cells in cytopathic effect (CPE) assay; assay type: functional, organism-based; settings: Human alphaherpesvirus 2, HFF
Method in brief: (§3)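 HSV-1 and HSV-2 assayed in HFF cells by cytopathic effect (CPE) inhibition and by plaque reduction. Cytotoxicity measured in HFF cells. Single experiments unless specified otherwise.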

SMILES	EC50
Nc1ncnc2c1ncn2/C=C1/CC1(CO)CO	> 404 µM
COC(=O)C(C)NP(=O)(OCC1(CO)C/C1=C/n1cnc2c(O)nc(N)nc21)Oc1ccccc1 (stereo not drawn)	> 198 µM
Nc1nc(O)c2ncn(/C=C3/CC3(CO)COP(=O)(O)O)c2n1 (stereo not drawn)	23.3 µM

test system: HFF; experiment: Cytotoxic concentration to inhibit herpes simplex virus 1 infected HFF cells; assay type: functional; settings: Homo sapiens; method in brief: as §3

SMILES	CC50
Nc1nc(O)c2ncn(/C=C3/CC3(CO)COP(=O)(O)O)c2n1 (stereo not drawn)	> 291 µM

test system: MEF; experiment: Cytotoxic concentration against murine cytomegalovirus infected MEF cells; assay type: functional; settings: Mus musculus

SMILES	CC50
Nc1ncnc2c1ncn2/C=C1/CC1(CO)CO	> 404 µM
COC(=O)C(C)NP(=O)(OCC1(CO)C/C1=C/n1cnc2c(O)nc(N)nc21)Oc1ccccc1 (stereo not drawn)	> 198 µM
Nc1nc(O)c2ncn(/C=C3/CC3(CO)COP(=O)(O)O)c2n1 (stereo not drawn)	175 µM

test system: Human betaherpesvirus 5; experiment: Effective concentration for antiviral activity against AD169 strain of human cytomegalovirus in plaque reduction assay; assay type: functional, organism-based; settings: not given; method in brief: as §2

SMILES	EC50
Nc1ncnc2c1ncn2/C=C1/CC1(CO)CO	11.7 µM
COC(=O)C(C)NP(=O)(OCC1(CO)C/C1=C/n1cnc2c(O)nc(N)nc21)Oc1ccccc1 (stereo not drawn)	8.1 µM
Nc1nc(O)c2ncn(/C=C3/CC3(CO)COP(=O)(O)O)c2n1 (stereo not drawn)	1.1 µM

test system: Human alphaherpesvirus 1; experiment: Effective concentration required to inhibit herpes simplex virus 1 in BSC-1 cells in ELISA; assay type: functional, organism-based; settings: Human alphaherpesvirus 1, BSC-1
Method in brief: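 HSV-1 assayed in BSC-1 cells with ELISA read-out; cytotoxicity in these assays determined in KB cells. Single experiments unless specified otherwise.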

SMILES	EC50
Nc1ncnc2c1ncn2/C=C1/CC1(CO)CO	50 µM
COC(=O)C(C)NP(=O)(OCC1(CO)C/C1=C/n1cnc2c(O)nc(N)nc21)Oc1ccccc1 (stereo not drawn)	> 100 µM
Nc1nc(O)c2ncn(/C=C3/CC3(CO)COP(=O)(O)O)c2n1 (stereo not drawn)	> 100 µM

test system: not listed separately; experiment: Effective concentration required to inhibit varicella zoster virus replication in HFF cells; assay type: functional, cell-based; settings: Human alphaherpesvirus 3, HFF; method in brief: as §1

SMILES	EC50
Nc1ncnc2c1ncn2/C=C1/CC1(CO)CO	> 404 µM
Nc1nc(O)c2ncn(/C=C3/CC3(CO)COP(=O)(O)O)c2n1 (stereo not drawn)	> 291 µM

test system: Human alphaherpesvirus 1; experiment: Effective concentration required to inhibit herpes simplex virus 1 in HFF cells in cytopathic effect (CPE) assay; assay type: functional, organism-based; settings: Human alphaherpesvirus 1, HFF; method in brief: as §3

SMILES	EC50
Nc1ncnc2c1ncn2/C=C1/CC1(CO)CO	> 404 µM
COC(=O)C(C)NP(=O)(OCC1(CO)C/C1=C/n1cnc2c(O)nc(N)nc21)Oc1ccccc1 (stereo not drawn)	> 198 µM
Nc1nc(O)c2ncn(/C=C3/CC3(CO)COP(=O)(O)O)c2n1 (stereo not drawn)	9.9 µM

test system: KB (Homo sapiens); experiment: Cytotoxic concentration required to inhibit KB cells; settings: not given

SMILES	CC50
Nc1ncnc2c1ncn2/C=C1/CC1(CO)CO	> 100 µM
COC(=O)C(C)NP(=O)(OCC1(CO)C/C1=C/n1cnc2c(O)nc(N)nc21)Oc1ccccc1 (stereo not drawn)	> 100 µM
Nc1nc(O)c2ncn(/C=C3/CC3(CO)COP(=O)(O)O)c2n1 (stereo not drawn)	> 100 µM

test system: HFF; experiment: Cytotoxic concentration against towne strain of human cytomegalovirus infected HFF cells of human (visual cytotoxicity); assay type: functional; settings: not given; method in brief: as §2

SMILES	CC50
Nc1ncnc2c1ncn2/C=C1/CC1(CO)CO	> 100 µM
COC(=O)C(C)NP(=O)(OCC1(CO)C/C1=C/n1cnc2c(O)nc(N)nc21)Oc1ccccc1 (stereo not drawn)	> 100 µM
Nc1nc(O)c2ncn(/C=C3/CC3(CO)COP(=O)(O)O)c2n1 (stereo not drawn)	100 µM

test system: Human alphaherpesvirus 2; experiment: Effective concentration required to inhibit herpes simplex virus 2 in vero cells in plaque reduction assay; assay type: functional, organism-based; settings: Human alphaherpesvirus 2, Vero
Method in brief: (§4)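 HSV-1 and HSV-2 assayed in Vero cells by plaque reduction. Single experiments unless specified otherwise.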

SMILES	EC50
Nc1ncnc2c1ncn2/C=C1/CC1(CO)CO	> 50 µM
COC(=O)C(C)NP(=O)(OCC1(CO)C/C1=C/n1cnc2c(O)nc(N)nc21)Oc1ccccc1 (stereo not drawn)	> 50 µM
Nc1nc(O)c2ncn(/C=C3/CC3(CO)COP(=O)(O)O)c2n1 (stereo not drawn)	> 50 µM

test system: HFF; experiment: Cytotoxic concentration to inhibit herpes simplex virus 2 infected HFF cells; assay type: functional; settings: Homo sapiens; method in brief: as §3

SMILES	CC50
Nc1nc(O)c2ncn(/C=C3/CC3(CO)COP(=O)(O)O)c2n1 (stereo not drawn)	> 291 µM

test system: not listed separately; experiment: Cytotoxic concentration to inhibit replication in H-1 cells (in CEM cells); assay type: functional; settings: Homo sapiens, CCRF-CEM
Method in brief: (§5)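 EBV assayed in H-1 cells by DNA hybridization. Cytotoxicity determined separately in CEM cells. Single experiments unless specified otherwise.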

SMILES	CC50
Nc1ncnc2c1ncn2/C=C1/CC1(CO)CO	> 50 µM
COC(=O)C(C)NP(=O)(OCC1(CO)C/C1=C/n1cnc2c(O)nc(N)nc21)Oc1ccccc1 (stereo not drawn)	35 µM
Nc1nc(O)c2ncn(/C=C3/CC3(CO)COP(=O)(O)O)c2n1 (stereo not drawn)	62 µM

test system: Human gammaherpesvirus 4; experiment: Effective concentration required to inhibit Epstein-barr virus replication in H-1 cells in DNA hybridization assay; assay type: functional, organism-based; settings: human gammaherpesvirus 4, H-1; method in brief: as §5

SMILES	EC50
Nc1ncnc2c1ncn2/C=C1/CC1(CO)CO	> 20 µM
COC(=O)C(C)NP(=O)(OCC1(CO)C/C1=C/n1cnc2c(O)nc(N)nc21)Oc1ccccc1 (stereo not drawn)	3.4 µM
Nc1nc(O)c2ncn(/C=C3/CC3(CO)COP(=O)(O)O)c2n1 (stereo not drawn)	2.3 µM

test system: Human alphaherpesvirus 1; experiment: Effective concentration required to inhibit herpes simplex virus 1 in vero cells in plaque reduction assay; assay type: functional, organism-based; settings: Human alphaherpesvirus 1, Vero; method in brief: as §4

SMILES	EC50
Nc1ncnc2c1ncn2/C=C1/CC1(CO)CO	> 50 µM
COC(=O)C(C)NP(=O)(OCC1(CO)C/C1=C/n1cnc2c(O)nc(N)nc21)Oc1ccccc1 (stereo not drawn)	> 50 µM
Nc1nc(O)c2ncn(/C=C3/CC3(CO)COP(=O)(O)O)c2n1 (stereo not drawn)	50 µM
